This is an account of results in ChEMBL document CHEMBL1130417 (J Med Chem, 1997).

Several values for one entry are separate records, joined by “and”; a condition that tells them apart may be missing. Equal values may be shown once.

Assay [1] concerns the target Delta-type opioid receptor (Rattus norvegicus, UniProt P33533). The assay can be described thus: Inhibition of radioligand [3H]DADLE binding to rat brain Opioid receptor delta 1. A digest of the protocol:
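Rat brain membranes were labelled with [3H]DADLE (1.7–2.5 nM) for 3–4 h at 25 °C in Tris-HCl pH 7.4 with 100 mM choline chloride, 3 mM MnCl2, protease inhibitor cocktail and 100 nM DAMGO to block μ sites. Nonspecific binding was set with 20 μM levallorphan. Displacement used 8–10 drug concentrations, run twice. IC50 and slope factor came from curve fitting.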

Assay [2] has as its target Mu-type opioid receptor (Rattus norvegicus, UniProt P33535). The assay can be described thus: Inhibition of radioligand [3H]DAMGO binding to rat brain Opioid receptor mu 1 […]. A digest of the protocol:
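Rat brain membranes were labelled with [3H]DAMGO (1–3 nM) for 4 h at 25 °C in 50 mM Tris-HCl pH 7.4 with protease inhibitor cocktail. Nonspecific binding was set with 20 μM levallorphan. Displacement used 8–10 drug concentrations, run twice, with drug diluted in Tris pH 7.4 containing 1 mg/mL BSA. IC50 and slope factor came from curve fitting.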

The target in assay [3] is Opioid receptors; mu & delta (Rattus norvegicus) (UniProt P33533+P33535). Put plainly: Mu/delta inhibitory ratio of compound determined Rat brain receptors.
Opioid receptors; mu & delta (Rattus norvegicus), sequence (P33533 whole entry, looked up): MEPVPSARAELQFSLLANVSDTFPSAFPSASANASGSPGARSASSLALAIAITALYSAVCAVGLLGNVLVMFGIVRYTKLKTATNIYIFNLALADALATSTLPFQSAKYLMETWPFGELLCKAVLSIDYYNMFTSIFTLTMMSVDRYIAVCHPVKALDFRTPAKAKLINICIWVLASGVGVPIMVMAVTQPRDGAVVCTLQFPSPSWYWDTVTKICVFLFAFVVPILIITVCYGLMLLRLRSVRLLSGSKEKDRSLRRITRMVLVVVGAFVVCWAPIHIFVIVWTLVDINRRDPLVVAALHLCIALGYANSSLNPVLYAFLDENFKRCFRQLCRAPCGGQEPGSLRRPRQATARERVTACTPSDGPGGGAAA
Opioid receptors; mu & delta (Rattus norvegicus), sequence (P33535 whole entry, looked up): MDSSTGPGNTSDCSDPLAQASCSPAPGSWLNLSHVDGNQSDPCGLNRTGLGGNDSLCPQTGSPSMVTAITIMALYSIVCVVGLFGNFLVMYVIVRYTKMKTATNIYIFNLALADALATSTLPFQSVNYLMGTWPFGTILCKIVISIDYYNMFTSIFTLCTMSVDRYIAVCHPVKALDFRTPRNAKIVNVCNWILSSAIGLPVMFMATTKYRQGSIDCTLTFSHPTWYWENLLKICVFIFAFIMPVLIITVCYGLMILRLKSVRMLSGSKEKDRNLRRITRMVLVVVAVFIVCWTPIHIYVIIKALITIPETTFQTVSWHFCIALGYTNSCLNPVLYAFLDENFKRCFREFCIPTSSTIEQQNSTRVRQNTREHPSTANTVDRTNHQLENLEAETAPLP
In assay [4] the target is Mu-type opioid receptor (Cavia porcellus, UniProt P97266). The assay can be described thus: Agonist activity was evaluated in guinea pig ileum (GPI) preparations at Opioid receptor mu 1. In kind it is functional, tissue-based. Put shortly: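 Longitudinal muscle–myenteric plexus strips from male Hartley guinea pig ileum (250–500 g) were held in 37 °C oxygenated Krebs bicarbonate under 1 g tension.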
Mu-type opioid receptor (Cavia porcellus, UniProt P97266), sequence (P97266 whole entry): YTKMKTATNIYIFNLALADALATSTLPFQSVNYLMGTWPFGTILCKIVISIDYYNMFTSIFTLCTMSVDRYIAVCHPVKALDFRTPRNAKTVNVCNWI

Assay [5] addresses Delta-type opioid receptor (Mus musculus, UniProt P32300). The assay can be described thus: Agonist activity was evaluated in mouse vas deferens (MVD) preparations at Opioid receptor delta 1. The class given is functional. Put shortly:
(§1)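 Vas deferens from male ICR mice (25–40 g) was held in 37 °C oxygenated magnesium-free Krebs bicarbonate under 0.5 g tension. Tissue was field-stimulated at 0.1 Hz with 2-ms supramaximal pulses.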

The species named for another assay is Cavia porcellus. Put plainly: IC50 ratio on Mu receptor of GPI to the delta receptor MVD. Put shortly:
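The ratio is guinea pig ileum IC50 divided by mouse vas deferens IC50. Both tissues were electrically stimulated at 0.1 Hz, the ileum with 0.4-ms and the vas deferens with 2-ms pulses, and exposed to cumulative agonist doses.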

The species entered for the next assay is Mus musculus. The assay can be described thus: Agonist activity was evaluated in mouse vas deferens (MVD) preparations at opioid delta receptor. The class given is functional. Put shortly:
as §1

Delta-type opioid receptor (Rattus norvegicus, UniProt P33533), sequence (P33533 whole entry): as the sequence (P33533 whole entry, looked up) above
Delta-type opioid receptor (Mus musculus, UniProt P32300), sequence (P32300 whole entry): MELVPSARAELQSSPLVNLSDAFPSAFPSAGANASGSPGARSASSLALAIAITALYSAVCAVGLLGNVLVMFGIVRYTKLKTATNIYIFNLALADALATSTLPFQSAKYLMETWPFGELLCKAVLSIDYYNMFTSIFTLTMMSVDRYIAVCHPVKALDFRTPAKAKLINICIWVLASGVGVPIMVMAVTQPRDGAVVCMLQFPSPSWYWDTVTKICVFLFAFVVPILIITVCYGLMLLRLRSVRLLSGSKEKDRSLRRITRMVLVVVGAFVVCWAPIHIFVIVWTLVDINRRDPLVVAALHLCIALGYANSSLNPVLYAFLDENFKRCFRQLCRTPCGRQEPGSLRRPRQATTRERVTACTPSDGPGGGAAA
Mu-type opioid receptor (Rattus norvegicus, UniProt P33535), sequence (P33535 whole entry): as the sequence (P33535 whole entry, looked up) above

One may read the IC50 as the concentration that inhibits the measured activity by half. Read a high IC50 as a need for much substance. Turning to `C=CCN1C[C@H](C)N([C@@H](c2ccc(C(=O)N(CC)CC)cc2)c2cccc(F)c2)C[C@H]1C`, the IC50 in assay [1] was 62.5 nM; at Mu-type opioid receptor [2], over 10000 nM. Also, the Ratio in assay [3] was over 160.

As for `C=CCN1C[C@H](C)N([C@@H](c2ccc(C(=O)N(CC)CC)cc2)c2cccc(I)c2)C[C@H]1C`, the values for the IC50 (in assay [1]; at Mu-type opioid receptor [2]) were 41.1 nM and 3380 nM, respectively. Besides, the Ratio in assay [3] was 82.2.

As for `C=CCN1C[C@H](C)N([C@H](c2ccc(C(=O)N(CC)CC)cc2)c2cccc(I)c2)C[C@H]1C`, the IC50 on Mu-type opioid receptor [4] was over 3000 nM; in assay [1] it was 3.91 nM; on Mu-type opioid receptor [2] it was 1230 nM; in assay [5], 44.2 nM. Moreover, the Ratio in assay [3] stood at 314.

Turning to `C=CCN1C[C@H](C)N([C@@H](c2ccc(C(=O)N(CC)CC)cc2)c2cccc(O)c2)C[C@H]1C`, the IC50 in assay [1] was 11.4 nM.

For the compound `C=CCN1C[C@@H](C)N([C@H](c2ccc(C(=O)N(CC)CC)cc2)c2cccc(F)c2)C[C@@H]1C` (single isomer, unassigned), the half-maximal inhibitory concentration (IC50) in assay [1] is 4.75 nM; at Mu-type opioid receptor [2], over 10000 nM. Further, the Ratio in assay [3] is over 2110.

`C=CCN1C[C@@H](C)N([C@H](c2ccc(C(=O)N(CC)CC)cc2)c2cccc(O)c2)C[C@@H]1C` (single isomer, unassigned): the IC50 in assay [1] is 1.74 nM.

Compound `CC(NC(=O)[C@@H](N)Cc1ccc(O)cc1)C(=O)N[C@@H](Cc1ccccc1)C(=O)N[C@@H](CC(=O)O)C(=O)N[C@H](C(=O)N[C@H](C(=O)NCC(N)=O)C(C)C)C(C)C` (single isomer, unassigned) [DELTORPHIN C] showed an IC50 on Mu-type opioid receptor [4] of 15000 nM. In other words, the double-digit micromolar range.

In turn, `C=CCN1C[C@H](C)N([C@H](c2ccc(C(=O)N(CC)CC)cc2)c2cccc(O)c2)C[C@H]1C` (stereo in doubt; (+)-1) yielded an IC50 in assay [1] of 1.49 nM. This counts as single-digit nanomolar.

For the compound `C=CCN1C[C@H](C)N([C@@H](c2ccccc2)c2ccc(C(=O)N(CC)CC)cc2)C[C@H]1C` (stereo in doubt; (+)-22) [listing 1 of 2 here], the IC50 on Mu-type opioid receptor [4] was 8580 nM; in assay [1], 0.94 nM; at Mu-type opioid receptor [2] it was over 2500 nM.

As for `C=CCN1C[C@H](C)N([C@@H](c2ccccc2)c2ccc(C(=O)N(CC)CC)cc2)C[C@H]1C` (stereo in doubt; (+)-22) [listing 2 of 2 here], the Ratio in assay [3] was over 2660; in the assay listed under Cavia porcellus it was 813.

With `C=CCN1C[C@H](C)N([C@H](c2ccc(C(=O)N(CC)CC)cc2)c2cccc(F)c2)C[C@H]1C` (stereo in doubt; (+)-23) [listing 1 of 2 here], the IC50 was 2600 nM at Mu-type opioid receptor [4]; 2.92 nM in assay [1]; 200 nM in the assay filed under Mus musculus; 1980 nM on Mu-type opioid receptor [2]; 9.77 nM and 10.3 nM in assay [5].

`C=CCN1C[C@H](C)N([C@H](c2ccc(C(=O)N(CC)CC)cc2)c2cccc(F)c2)C[C@H]1C` (stereo in doubt; (+)-23) [listing 2 of 2 here]: the Ratio in assay [3] is 677; in the assay filed under Cavia porcellus, 265.

`C=CCN1C[C@H](C)N([C@@H](c2ccc(C(=O)N(CC)CC)cc2)c2cccc(OC)c2)C[C@H]1C` (stereo in doubt; (+)-25) had an IC50 on Mu-type opioid receptor [2] of 5710 nM.

With `C=CCN1C[C@H](C)N([C@H](c2ccccc2)c2ccc(C(=O)N(CC)CC)cc2)C[C@H]1C` (stereo in doubt; (+)-26) [listing 1 of 2 here], the figures for the concentration for half-maximal inhibition (IC50) (in assay [1]; on Mu-type opioid receptor [2]) were 60 nM and over 10000 nM, respectively.

Turning to `C=CCN1C[C@H](C)N([C@H](c2ccccc2)c2ccc(C(=O)N(CC)CC)cc2)C[C@H]1C` (stereo in doubt; (+)-26) [listing 2 of 2 here], in assay [3], the Ratio was over 167.

With `C=CCN1C[C@H](C)N([C@H](c2ccc(C(=O)N(CC)CC)cc2)c2cccc(O)c2)C[C@H]1C` (stereo in doubt; (-)-1), in assay [1], the IC50 came to 58.3 nM.

Take `C=CCN1C[C@H](C)N([C@@H](c2ccccc2)c2ccc(C(=O)N(CC)CC)cc2)C[C@H]1C` (stereo in doubt; (-)-22) [listing 1 of 2 here]: the IC50 in assay [1] is 852 nM; at Mu-type opioid receptor [2], over 10000 nM.

With `C=CCN1C[C@H](C)N([C@@H](c2ccccc2)c2ccc(C(=O)N(CC)CC)cc2)C[C@H]1C` (stereo in doubt; (-)-22) [listing 2 of 2 here], in assay [3], the Ratio is over 11.7.

For the compound `C=CCN1C[C@H](C)N([C@H](c2ccc(C(=O)N(CC)CC)cc2)c2cccc(F)c2)C[C@H]1C` (stereo in doubt; (-)-23) [listing 1 of 2 here], the IC50 was 1380 nM in assay [1] and over 10000 nM on Mu-type opioid receptor [2].

Take `C=CCN1C[C@H](C)N([C@H](c2ccc(C(=O)N(CC)CC)cc2)c2cccc(F)c2)C[C@H]1C` (stereo in doubt; (-)-23) [listing 2 of 2 here]: in assay [3], the Ratio was over 7.3.

Consider `C=CCN1C[C@H](C)N([C@@H](c2ccc(C(=O)N(CC)CC)cc2)c2cccc(OC)c2)C[C@H]1C` (stereo in doubt; (-)-25), for which the IC50 at Mu-type opioid receptor [4] was determined as 1520 nM; on Mu-type opioid receptor [2], 9140 nM.

With `C=CCN1C[C@H](C)N([C@H](c2ccccc2)c2ccc(C(=O)N(CC)CC)cc2)C[C@H]1C` (stereo in doubt; (-)-26) [listing 1 of 2 here], the IC50 at Mu-type opioid receptor [4] came to 1780 nM; in assay [1], 9.22 nM; at Mu-type opioid receptor [2], 8450 nM; in assay [5], 126 nM.

As for `C=CCN1C[C@H](C)N([C@H](c2ccccc2)c2ccc(C(=O)N(CC)CC)cc2)C[C@H]1C` (stereo in doubt; (-)-26) [listing 2 of 2 here], in assay [3], the Ratio was over 916.
